Tested on: MS2 coat protein
Experiment: apparent Kd, MS2 coat protein; higher = weaker binding; RNA-MaP array; FMN 200 µM where present
Procedure, shortened: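 Designs were transcribed by stalled E. coli RNA polymerase on Illumina sequencing-chip clusters. They were titrated with SNAP-549-labelled MS2 coat protein from 0.7 or 1.5 nM, doubling to 3 µM, in 100 mM Tris-HCl pH 7.5, 80 mM KCl, 4 mM MgCl2, BSA, DTT, yeast tRNA and Tween-20, without and then with constant ligand. The apparent Kd is the median of filtered per-cluster fits after normalisation of green signal to red-channel RNA signal and control-cluster median Fmax.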

[1] = designed as: OFF switch for flavin mononucleotide, no ligand
[2] = ligand present: flavin mononucleotide, designed as: OFF switch for flavin mononucleotide
[3] = ligand present: flavin mononucleotide, designed as: ON switch for flavin mononucleotide
[4] = designed as: ON switch for flavin mononucleotide, no ligand

Row | Sequence | apparent Kd [1] [nM] | apparent Kd [2] [nM] | apparent Kd [3] [nM] | apparent Kd [4] [nM]
1 | CAUGUCUGAGGAUAUCGUUUUUUGUACAUGAGGAUCACCCAUGUCCUAUUUUUUUUAUUUCGAGAAGGCAGUGUAU | 47.7 | 37.7 | – | –
2 | GUUUCACAUGAGGAUCACCCAUGUGAGGAUAUAGAUUUUUUAGUAAUAAUUGUUGGAUUUAGAAGGCGCGUGAU | 22 | 21.5 | – | –
3 | AAGGACUGAGGAUAUGCGCGGGCAAGAUCCUCAAUCCCAAAACAUGAGGAUCACCCAUGUAGAAGGCAGAAAUA | 25.8 | 22.6 | – | –
4 | AGUCAUACAGGAUAUACAUGAGGAUCACCCAUGUUUAUCCUAAAAUAAAGAUCCUCAUGUAGAAGGGUAUGACA | 12.8 | 12.6 | – | –
5 | CGUCUAUGCAAGAAGGCAUGAAACAUGAGGAUCACCCAUGUCAAAGACAUGAGGAUAUUGCAUAGACGAAAAGUGCGAAAGCAC | – | – | 3.32 | –
6 | ACAUACAUUCGAGGAUAUCGGUGAUAACUCAAACGAGAAGGCGAUUUAAAACAUAAUGCUGUAGACAUGAGGAUCACCCAUGUA | – | – | 137 | 497
7 | AGAUAGUGCAGAGGAUAUCUUAAUAGAAAGAAUAGAGAAGGCUGACAUGAGGAUCACCCAUGUGAUGUCUUGAGACUACAUGGU | 48.4 | 336 | – | –
8 | UAUUAUCACGAAGGAUAUGCUGACAUGAGGAUCACCCAUGUAUGUAUAUUGGUCCAGCGUAUUUAGCAGAAGGUCGUGAGUAAA | 45.4 | 73.5 | – | –
9 | AGAAACUACGAGAAGGACAUAUGAUUAAGACGAAACAUGAGGAUCACCCAUGUAGGAUAUCGUAGUUUCAGGAUCGUGAGAUCA | 7.21 | 17.8 | – | –
10 | GGUCGUCCCAUUAACAUGAGGAUCACCCAUGUCAAAAGACAUGAGGAUAUGCUACCUAAUUGGUAGCAGAAGGCAUGGACGACC | – | – | 84.7 | 1170
11 | AUAUACAUUCGAGGAUAUCGUUAAAAUGUUAUGCGAGAAGGCGAGUCAUGAUUUAUUAUUUAGGACAUGAGGAUCACCCAUGUA | – | – | 33.1 | 40.2
12 | AGCUGUGGCCGAGGAUAUCUAAACCUCGAAAACGAAAUAUAAUCGAACAUGAGGAUCACCCAUGUAGAGAAGGCGGUCUCAGCA | 69.6 | 211 | – | –
13 | UCUUUCUUUGUGAGGAUAUGCCCAAAUAAAAGCGGGCAGAAGGCACAUGAGGAUCACCCAUGUUCUGCGGUUUU | 54.5 | 486 | – | –
14 | AGUCGGAGCAGAGGAUAUUACAUGAGGAUCACCCAUGUGGAAAAACCAAGCUGGAAACAGCAAUGUAAGAAGGCUGCUCCGACA | 497 | 879 | – | –
15 | AUUUGUAAUACAGGAUAUGUUAGUUUACAGUAGAUUGGUUAUUACUCAACUACAGAAGGGUAGUACAUGAGGAUCACCCAUGUA | – | – | 14.8 | 20.7
16 | AAGAAUCAAGGAUAUGCAUGAUACGACAUGAGGAUCACCCAUGUCCUCAUGCGUAUCCUUGCAGAAGGUGAGUAUA | 13.8 | 17.1 | – | –
17 | AAUUCGUUCUAGAAGGUGCAUUUGUUAAACGUGCAAGGAUAUAGACAUGAGGAUCACCCAUGUCUAUGAGACAUCGGCCUCCUG | 5.33 | 8.23 | – | –
18 | GUAAACGAUGAGGAUAUAUGAUAUCAAAGCAUCAUAGAAGGCAUCACAUGAGGAUCACCCAUGUGAUCUUCUUU | 17.5 | 78.5 | – | –
19 | AUAAAUCAUGUAGGAUAUGCGUGGCGAAGCUAUGCAGAAGGACAUGAGGAUCACCCAUGUCUUUCCGUCUGCGUAUAGACGGAA | 30.5 | 279 | – | –
20 | GUCAGCUCGUGAGGAUAUACAUCACUGCUUCGGCAGUGUAUUAACAUCACAUGAGGAUCACCCAUGUAGAAGGCACGAGCUGAU | 16 | 22.7 | – | –
21 | AGCUACGUUUCGUAGCAGCUAGGUGAGGAUAUCCACUCUACAUGAGGAUCACCCAUGUUAACAUGGGAGAAGGCGCCUAGAAAG | – | – | 11.8 | 104
22 | UAAAAGGCAGGAUAUGCAGGUGACCCGACUCGCCGGGCUAAACAUGAGGAUCACCCAUGUAGAAGGGCCAAAAG | 15.7 | 43.6 | – | –
23 | GUAGAGUAAGGAUAUCGUGAAUAGGAUAGAAUGGUUAGAAACGAGAAGGUACAUGAGGAUCACCCAUGUAAUGU | 20.7 | 21.3 | – | –
24 | CGCUUCUUAGUCAGGAUAUUGUCUGCACAGGGUAGUAAGAAGGGACAUGAGGAUCACCCAUGUAUAACGGUACC | 51.8 | 49.1 | – | –
25 | GGUCGUCAAGUCAGGAUAUCGUAUAAUAGAUAUAACGAGAAGGGACAUGAGGAUCACCCAUGUCGUCUCAUCAG | 17.1 | 23.7 | – | –
26 | GCAGACGUAGUGAGGAUAUGCUCUACCUCGGUAGAGCAGAAGGCACAUGAGGAUCACCCAUGUGGCUCCUCAUC | 15.6 | 21.9 | – | –
27 | GUCAGCUCGUGAGGAUAUACAUGUGCUGGAAACAGCACUAAUUAAAUCACAUGAGGAUCACCCAUGUAGAAGGCACGAGCUGAU | 16.4 | 23.6 | – | –
28 | GCGGUCAACGUAGGAUAUCUUCAGCCACAGCGCAUUGCUGUACAUGAGGAUCACCCAUGUCCUGGAGAGAAGGACGGACGGCAG | – | – | 34.2 | 123

Row | Sequence | apparent Kd [1] [nM] | apparent Kd [2] [nM] | apparent Kd [3] [nM] | apparent Kd [4] [nM]
29 | ACUUCACAUGAGGAUCACCCAUGUCAGGCCGGACUAGGAUAUUAUCAUGCAGCGUGACCGUGAGAAGGAGUUGGAU | – | – | 114 | 110
30 | UAUGUAUUCGUAGGAUAUCCGUUGAGACCGUGUGGAGAAGGACGAACAUGAGGAUCACCCAUGUAUCAUGGUGUAGACAAUUUU | 115 | 353 | – | –
31 | UUAAUCUAUACAGGAUAUCCAUACGGUGCAUACGGAGAAGGGUAACAAUCAUGAGGACAUGAGGAUCACCCAUGUUCUGACCAU | – | – | 6.35 | 7.23
32 | AAAUUGGUAGAGGAUAUCGCACAGGAUUUACUGCGAGAAGGCUGCACAUGAGGAUCACCCAUGUUUUGUUGCGA | 15.2 | 18.1 | – | –
33 | AUCAGCUCGUCAGGAUAUACGUCAGUGCGUCAGCAGUGUGGUAAGAUCACAUGAGGAUCACCCAUGUAGAAGGGACGAGCUGAU | 161 | 621 | – | –
34 | GUCAGCUCGUGAGGAUAUACAUGUGCUGGAUACAGCAUUAAAUUUUUCACAUGAGGAUCACCCAUGUAGAAGGCACGAGCUGAU | 19.2 | 49.6 | – | –
35 | AUAAUAAUAUAAGGAUAUACGUCACUGCGUCAGCAGUGUGGUAAGAUCACAUGAGGAUCACCCAUGUAGAAGGAUAAAUUAAAU | 12.4 | 9.22 | – | –
36 | GGCGAAGUAGGAUAUACAUGAGGAUCACCCAUGUAACCUGAUGGCGUAGGUCUUCUAUGUAGAAGGGCUACGCC | 15.9 | 16.9 | – | –
37 | GUCAGCUCGUGAGGAUAUACAACACUGCUUCGGCAGUGUAUUAAAAUAACAUGAGGAUCACCCAUGUAGAAGGCACGAGCUGAU | 5.14 | 6.62 | – | –
38 | GGGUACAUCGUAGGAUAUCAUGUAAAUACAUGAGGAUCACCCAUGUCGAUGGAGACAUCGGAGAUUGAGAAGGCCGAUGUACCG | – | – | 17.9 | 206
39 | AGUUAAUAUCGAGGAUAUGUCUAAACACAUGAGGAUCACCCAUGUAUGUGUAUAGAAGGCGAUAUUAACAGCAUGUUACAUGCA | – | – | 8.58 | 28.8
40 | AUCACGUAAGGAUAUUCCUACGCAGACAUGAGGAUCACCCAUGUGUUAGUGAAGAAUCGAGGAGAAGGUACAAUGG | 29.5 | 26.8 | – | –
41 | CGAAGCCCGUAGAAGGGUGACAUGAGGAUCACCCAUGUGCGAGCGGAGGGAGUCAGCGGCUCGCCACAGGAUAUACGGAGCUCG | – | – | 67.9 | 151
42 | GAUUGACAAGGAUAUACAUGAGGAUCACCCAUGUGCUUCAGCUAGGAGACUAGCAUUGGUAGAAGGUGUUAAUC | 20.3 | 68.4 | – | –
43 | ACAUGAGGAUCACCCAUGUAUACAUAGGAUAUUGGUGAUCAGGCAUGUUUUACAGGAUAUGUCUGCGAGAAGGAUGCAAGUUGC | – | – | 424 | 557
44 | GGACGACACAUGAACAUGAGGAUCACCCAUGUAAAUUCUCAUGAGGAUAUGGAUCCUAAUUGGAUCCAGAAGGCGUGGUCGUCC | – | – | 507 | 961
45 | UUCCUCGUUGUGAGGAUAUCGUCCGUGUUUUGUUACGAGAAGGCACAUGAGGAUCACCCAUGUUUUUUGUUUUU | 39.2 | 77.7 | – | –
46 | GGAUAGGACAGAGGAUAUACGUGCUAGAGAUACUAGUAAAAUUUCCUCACAUGAGGAUCACCCAUGUAGAAGGCUGUCCUAUCG | 36.1 | 684 | – | –
47 | CUUUGAUGAGGAUAUCGAGGUUAGUACAUGAGGAUCACCCAUGUUAUCCAGGUGUCGGAUCGAGAAGGUAUUGGAC | – | 17.5 | – | –
48 | AAAUCCUACGAAGGAUAUACAAACAUGAGGAUCACCCAUGUGUGUUUCGUGUAACUGGAAUUCGGGUAGAAGGUCGUAGACAUA | 33.2 | 20.8 | – | –
49 | AAACAGUACGAGAAGGGCUACAUGAGGAUCACCCAUGUAGACGGUCGUGUGGCAGGAUAUCGAACACACCGAAAACGGUGCGUU | 5.32 | 7.09 | – | –
50 | CAGCAAGUCACAGGAUAUGGUGAUGUACAUGAGGAUCACCCAUGUCCGUCUUCUCUCACAAGAUGCCAGAAGGGUGACUUCCGG | – | – | 135 | 950
51 | AGGAAGUGAGGAUAUGCAUCAUAUAGUGGACGCUAUAGAAUGUAGAAGGCACAUGAGGAUCACCCAUGUUUAAA | 30.2 | 29.3 | – | –
52 | CAGUACUGAGGAUAUACAUGAGGAUCACCCAUGUGUUCCUUGUAGGAUAUCCGCAAAAGUAGAAGCCAGAAGGAGAUGUGCCUA | 200 | 119 | – | –
53 | UUUGCAACAUGAGGAUCACCCAUGUAGGAUAUCGCUAUUGUAAUCAUGAAACAUGAUUACAAUAGCGAGAAGGACAUAUGCAAA | 7.54 | 10.4 | – | –
54 | UAAACACCCUCAUGUGCCUGAGGACAUGAGGAUCACCCAUGUAAGGAUAUAGCCAUUAAAUCUAACUAGAAGGUAUAGGAAAUC | 597 | 476 | – | –
55 | GUCAGCUCGUGAGGAUAUACAACACUGCUUCGGCAGUGUCUUAAGAUCACAUGAGGAUCACCCAUGUAGAAGGCACGAGCUGAU | 8.98 | 168 | – | –
